Variants at the floor of the assay were thinned out.
B1: tRNA (parent)
chain: GUUCCGUUGGCGUAAUGGUAACGCGUCUCCCUCCUAAGGAGAAGACUGCGGGUUCGAGUCCCGUACGGAACG

Variants of: B1
Test: yeast fitness relative to wild type (ratio to wild type); higher = fitter; tRNA-Arg(CCU), competitive growth, 37 C, YPD
How it was run: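 Start and end populations of a pooled competition were compared by 100-nucleotide paired-end sequencing of gene amplicons. The Saccharomyces cerevisiae strains carried tRNA-Arg(CCU) gene variants at the native genomic locus, synthesised with a 3% per-site mutation rate at 69 sites, and competed in YPD at 37°C for 24 hours in six parallel replicates. Darwinian fitness relative to wild type was based on the change in genotype frequencies. Genotypes required ≥ 100 starting reads, and estimates < 0.5 were set to 0.5.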

Going from A15G G17A C33U G39C C55A G67C to A15U C27U A36G C61U C62U, the yeast fitness falls from 0.66 to ≤ 0.5.

A15U G18C G41A A69C A70G and A15U A20G C27A C29A U47G C60G cannot be ordered by yeast fitness: ≤ 0.5 for the first, ≤ 0.5 for the second.

Compared with A15G C49G, A15U C31U G52A A57U G58C is lower in yeast fitness: 0.782 for the first, ≤ 0.5 for the second.

Compared with A15U C33U, A15G U19C G51C C55U is lower in yeast fitness: 0.724 for the first, 0.582 for the second.

Going from A15U G39A A57U C62G to A15G G25A, the yeast fitness rises from 0.502 to 0.87.

First: A15G G25C
Second: A15U A20U A45C A57G
The yeast fitness of the first is higher: 0.987 for the first, ≤ 0.5 for the second.

Compared with A15G G63C, A15U U16A is lower in yeast fitness: 0.918 for the first, 0.705 for the second.

Going from A15U U16C to A15U G38C, the yeast fitness falls from 0.893 to 0.699.

A15U A43C G67U and A15U G38C G39A A43C C61U cannot be ordered by yeast fitness: ≤ 0.5 for the first, ≤ 0.5 for the second.

A15U A20G C46G C61A and A15U A20G C55U G63C cannot be ordered by yeast fitness: ≤ 0.5 for the first, ≤ 0.5 for the second.

A15U C46G C55A A69U and A15G U35A A57G C62G cannot be ordered by yeast fitness: ≤ 0.5 for the first, ≤ 0.5 for the second.

A15U A21C C24G C29U A42C G56U U59A and A15G U28G U53A G56A cannot be ordered by yeast fitness: ≤ 0.5 for the first, ≤ 0.5 for the second.

First: A15U A20G
Second: A15U A20C
The yeast fitness of the first is higher: 0.772 for the first, 0.646 for the second.

Compared with A15U G25A C27A C33U, A15G U16A A45U is higher in yeast fitness: 0.512 for the first, 0.642 for the second.

First: A15G C31U C60A
Second: A15G C55A
The yeast fitness of the first is lower: 0.584 for the first, 0.727 for the second.

Compared with A15U C27U G44C G58C G63C, A15U A43U A69C is higher in yeast fitness: ≤ 0.5 for the first, 0.697 for the second.

First: A15G G38A A40C G50A U54A
Second: A15U G18A A42U
The yeast fitness of the first is lower: ≤ 0.5 for the first, 0.567 for the second.

A15G U19A U28A and A15U G23C C33A G63A cannot be ordered by yeast fitness: ≤ 0.5 for the first, ≤ 0.5 for the second.

Going from A15G G68A to A15G G25C C55U, the yeast fitness falls from 0.894 to 0.562.

First: A15G C60U C62U
Second: A15U C60A G63A
The yeast fitness of the first is higher: 0.64 for the first, ≤ 0.5 for the second.

First: A15U
Second: A15U C29G C31G
The yeast fitness of the first is higher: 0.885 for the first, ≤ 0.5 for the second.

Compared with A15G U28G, A15U G17A C34G C46A is lower in yeast fitness: 0.646 for the first, 0.569 for the second.

A15U G18C G23C C24G and A15G U54G C55U A65G cannot be ordered by yeast fitness: ≤ 0.5 for the first, ≤ 0.5 for the second.

First: A15U A37U G67C
Second: A15U G58C C66U
The yeast fitness of the first is lower: ≤ 0.5 for the first, 0.631 for the second.

A15G G17A A40C and A15U C27A A65C G67A A69C cannot be ordered by yeast fitness: ≤ 0.5 for the first, ≤ 0.5 for the second.

First: A15U C46G C61A
Second: A15U A21C G23C C55A U64A A65C
The yeast fitness of the first is higher: 0.51 for the first, ≤ 0.5 for the second.

First: A15G U26C G56A A69U
Second: A15G G44A G58A
The yeast fitness of the first is lower: ≤ 0.5 for the first, 0.992 for the second.

Going from A15G U26G A57G to A15U C29A C34U C55A, the yeast fitness falls from 0.611 to 0.519.

A15U C22U A43C C55U G58A and A15U G56A C61G C66U cannot be ordered by yeast fitness: ≤ 0.5 for the first, ≤ 0.5 for the second.

Compared with A15G U26A, A15U A21C is lower in yeast fitness: 1.04 for the first, 0.611 for the second.

Going from A15G G23C A43G to A15U A20C U26A C30G U35A G38C U64A, the yeast fitness falls from 0.54 to ≤ 0.5.

Compared with A15U G23A C34A C49G A57G, A15G G50A U54A A57C is higher in yeast fitness: 0.57 for the first, 0.583 for the second.

First: A15U C29A C49G
Second: A15G U16A A20G A42G
The yeast fitness of the first is higher: 0.634 for the first, 0.577 for the second.

First: A15U C49U
Second: A15G U53A C55A U64G
The yeast fitness of the first is higher: 0.731 for the first, 0.571 for the second.

First: A15U A20G C27U G48C A70U
Second: A15U C27U G48C
The yeast fitness of the first is lower: ≤ 0.5 for the first, 0.587 for the second.

Going from A15U C24A C55U U59C to A15G G25A U32G A40G C60G, the yeast fitness falls from 0.526 to 0.501.

First: A15U A40G A42G A57U C62G C66U
Second: A15G U54A A70U
The yeast fitness of the first is lower: ≤ 0.5 for the first, 0.564 for the second.

Going from A15U C33G C62G C66U to A15G C60U, the yeast fitness rises from ≤ 0.5 to 0.786.

Compared with A15U C24U C27U C49U, A15U C27U A65U is higher in yeast fitness: ≤ 0.5 for the first, 0.725 for the second.

Compared with A15U C31U G67A, A15U C27G C49A G52U is lower in yeast fitness: 0.565 for the first, ≤ 0.5 for the second.

Going from A15U C22U U54C to A15U G39C A42C A65C, the yeast fitness falls from 0.754 to ≤ 0.5.

A15G G67U gave a yeast fitness of 0.662.
